Results of several laboratories.
Compare with care: the assays were run in different laboratories.
Target: Death-associated protein kinase 1 (DAPK1, Homo sapiens, UniProt P53355)

CNCc1ccccc1-c1csc([C@H](C)Nc2nc(C)nc3cc(OC)c(OC)cc23)c1 — remaining binding (cell-free assay; competition with immobilised ligand; 1 µM): 100%
CN(C)c1nccc(-c2cnc3ncccn23)n1 — remaining binding (binding; 1 µM): 92%
C[C@@H](c1ccc(-n2cnc3c(N)ncnc32)cc1)N1CCc2nn(C)c(Cc3ccccc3)c2C1=O — remaining binding (binding; competition with immobilised ligand; 0.1 µM): 95%
NS(=O)(=O)c1cc(NC(=O)C2(c3ccccc3Cl)CC2)ccc1Oc1cccc(Cl)c1 — remaining binding (cell-free assay; competition with immobilised ligand; 1 µM): 98%
CN(CCCC(F)(F)F)c1nccc(-c2cnn3ncccc23)n1 — remaining binding (binding; 1 µM): 100%
C[C@H](c1ccc(F)cc1)N(Cc1cccc(C(=O)O)c1)C(=O)c1cnc2ccccc2c1 — remaining binding (cell-free assay; competition with immobilised ligand; 1 µM): 97%
COc1cnc(Nc2cccc(S(N)(=O)=O)c2)nc1N1CCN(c2ccccc2)CC1 — remaining binding (binding; competition with immobilised ligand; 1 µM): 83%
O=C1CCc2cc(Nc3cc(OC4CCOCC4)c([N+](=O)[O-])cc3Cl)ccc2N1 — remaining binding (cell-free assay; competition with immobilised ligand; 1 µM): 90%
Cc1cnn2ncc(-c3ccnc(N(C)C)n3)c2c1 — remaining binding (binding; 1 µM): 74%
O=C(NCCCN1CCOCC1)c1ccc(Nc2nccc(-c3cc4ccccc4s3)n2)cc1 — remaining binding (binding; competition with immobilised ligand; 1 µM): 18%
COc1cnc(Nc2cccc(S(N)(=O)=O)c2)nc1N1CCN(c2ccccc2)C(=O)C1 — remaining binding (binding; competition with immobilised ligand; 1 µM): 95%
O=C(c1ccc(Nc2ncc(Cl)c(-c3ccc(Cl)s3)n2)cc1)N1CCC(N2CCCC2)CC1 — remaining binding (binding; competition with immobilised ligand; 1 µM): 17%
CC1CCCN1c1nccc(-c2cnn3ncccc23)n1 (centres unmarked) — remaining binding (binding; 1 µM): 99%
COc1ncc2cc3ccccc3nc2c1C#N — remaining binding (cell-free assay; competition with immobilised ligand; 5 µM): 95%
COc1cc(-c2cn(C3CCc4c(F)cccc4N(CC(F)(F)F)C3=O)nn2)ccc1-n1cnc(C)c1 (centres unmarked) — remaining binding (cell-free assay; competition with immobilised ligand; 1 µM): 99%
O=C(c1ccc(Nc2ncc(Cl)c(-c3cc4ccccc4s3)n2)cc1)N1CCC(N2CCCC2)CC1 — remaining binding (binding; competition with immobilised ligand; 1 µM): 20%
C[C@@H]1CCN(c2nccc(-c3cnn4ncccc34)n2)C1 — remaining binding (binding; 1 µM): 79%
FC(F)(F)c1ccc2c(c1)nc(-c1cccnc1)n2C1CC1 — remaining binding (cell-free assay; competition with immobilised ligand; 1 µM): 100%
O=C(NCC1CCOCC1)c1n[nH]cc1NC(=O)c1c(F)cccc1F — remaining binding (binding; competition with immobilised ligand; 1 µM): 96%
CN(C)c1nccc(-c2cnn3ncccc23)n1 — remaining binding (binding; 1 µM): 100%
